Reference: the RNAGym collection of RNA variant scans (doi:10.1126/science.aae0568)
Variants at the floor of the assay were thinned out.

B1: tRNA (parent)
chain: GUUCCGUUGGCGUAAUGGUAACGCGUCUCCCUCCUAAGGAGAAGACUGCGGGUUCGAGUCCCGUACGGAACG

Variants of: B1
Test: yeast fitness relative to wild type (ratio to wild type); higher = fitter; tRNA-Arg(CCU), competitive growth, 37 C, YPD
Summary of the method: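 Genotype frequency changes were the basis for Darwinian fitness relative to wild type. The frequencies came from 100-nucleotide paired-end sequencing of gene amplicons from the start population and each end population of pooled yeast strains with tRNA-Arg(CCU) gene variants at the native locus. Competition ran in YPD at 37°C for 24 hours in six replicates, genotypes needed ≥ 100 starting reads, and estimates < 0.5 were set to 0.5.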
For GAUCAGUUGGCGUAAUGGUAACGCGUCUCCCUCCUAAGGAGAAGACUCCGGGUUGGAGUCCCGUAAGGAACG, the yeast fitness was at most 0.5.
Work on GAUCAGUUGGCGUAAUGGUAACGCGUCUCCCUCCUAAGGAGAAGACUGCGGCUUCGAGUCCCGUACGGAACG yielded a yeast fitness of at most 0.5.
With GAUCAGUUGGCGUAAUGGUAACGCGUCUCCCUCCUAAGGAGAAGACUGCGGGUUCGAGUCCCGUACGCAACG the yeast fitness was at most 0.5.
GAUCAGUUGGCGUAACGGUAACGCGUCUCACUCCUAAGGAGAAGACUGCGGGUUCGAGUCCCGUACGGAACG gave a yeast fitness of at most 0.5.
Variant GAUCAGUUGGCGUAAUGGUAACGCGUCUCCCUCCUAAGGAGAAGACUGCGGGUUCGAGUCCCGGAUGGAACG has a yeast fitness of at most 0.5.
Variant GAUCGGUUGGCGUAAUGGUAACGCGUCUCCCUCCUAAGGAGAAGACUGCGGGUUCGAGUCCCGUACGGAACG has a yeast fitness of 0.728.
Variant GAUCGGUUGGCGUAAUGGUAACGCGUCUCCCUCCUAAGGGGAAGACUGCGGGUUCGAGUCCCGUACGGAACG has a yeast fitness of 0.564.
In the case of GAUCGGUUGGCGUAAUGGUAACGUGUCUCGCUCCUAAGGAGAAGACUGCGGGUUCGAGUCCCGUACGAAACG, the yeast fitness is reported as at most 0.5.
For GAUCGGUUGGCGUAAUCGUAACGCGUCUCCCUCCUAAGGAGAAGACUGCGGGUUCCGGUCCCGUACGUAACG, the yeast fitness was 0.558.
GAUCGGUUGGCGUAAUGGUAACGCGUCUCCCUCCUAACGAGAAGACUGCGGGUUCGAGUCCCGUACGGAACG gave a yeast fitness of at most 0.5.
In the case of GAUCGGUUGGCGUAAUGGUAACGCGUCUCCCUCCUAAGGAAAUGACUGCGGGUGCGUGUCCCGUACGGAACG, the yeast fitness is reported as at most 0.5.
GAUCGGUUGGCGUAAUGGUAACGCGUCUCCCUCCUAAGGAGAAGACUGCGGGUUCGAGUCCCCUACCGUACG showed a yeast fitness of at most 0.5.
With GAUCGGUUGGCGUAAUGGUAACGCGUCUCCCUCCUAAGGAGAAGACUGCGGGUUCGAGUCCCGAACGGAACG the yeast fitness was at most 0.5.
With GAUCUGUUGGCGUAAUGGUAACGCGUCUCCCUCCUAAGGAGAAGACUGCGGGUUCGAGUCCCGUACGGAACG the yeast fitness was 0.906.
GAUCUGUUGGCGUAAUGGUAACGCGUCUCCCUCCUAAGGAGGAGAGUGCGGGUUCCAGUCACGUACGGAACG showed a yeast fitness of at most 0.5.
For GAUCUGUUGGCGUAAUGGUAACGCGUCUCCCUCCUAAGGAGAAGACUGCGGGUUCGAGUCCCGUUCGGUACG, the yeast fitness was 0.614.
In the case of GAUCUGUUGGUGUUAUAGUACCGCGUCUCCCUCCUAACGAGAAGACUGAGGGUUCGAGUCCCGUACGGAACG, the yeast fitness is reported as at most 0.5.
GAUCUGUUGGCGUAAUGGUAACGCGUCUGCCUCCUAUGGAGAAGACUGCGGGUUCGAGUCCCGUGCGGAACG gave a yeast fitness of at most 0.5.
With GAUCUGUUGGCGUAAUGGUAACGCGUCUCCAUCCUAAGGAGAAGACUGCGGGUUCGAGUCCUGUACGGAACG the yeast fitness was at most 0.5.
Variant GAUCUGUUGGCGUAAUGGUAACGCGUCUCCCUCCUAAGGAGAAGACUGCGGGUUCGAGUCCCGUAUGGAACG has a yeast fitness of 0.661.
For GAUCUAUUGGCGUAAUGGUAACGCGUCUCCCUCCUAAGCAGAAGACUGCGGGUUCGAGUACCGUACGGAACG, the yeast fitness was at most 0.5.
With GAUCUGUUGGCGUAAUGGUAACGCGUCUCCCUCCUAAAGAGAAGACUGCGGGUUAGAGUCCCGUACGGAACG the yeast fitness was at most 0.5.
Work on GAUCUGUUGGCGUAAUGGUAACGCGUCUCCCUCCUAAGCAGAAGACUGCGGGUUCGAGUACCGUACGGAACG yielded a yeast fitness of 0.541.
In the case of GAUCCGUUGGAGUGAUGGUAACGCGUCUUCCUCCUAAGGAGAAGACUGCGGGUUCGAGUCCCGUACGUAACG, the yeast fitness is reported as 0.564.
Work on GAUCCGUUGGAGUAAUGGUAACGCGUCUCCCUCCUAAGGAGAAGAUUGUGGGUUCGAGUCCCGUACGGAACG yielded a yeast fitness of at most 0.5.
Work on GAUCCGUUGGAGUAAUGGUAACGCGUCUCCCUCCUAACGAGAAGACUGCGGGUUCGAGUACCGUAUGGAACG yielded a yeast fitness of at most 0.5.
For GAUCCGUUGGGGUAAUGGUAGCGCGUCUCCCUCCUAAGGAGAAGACUGCGGGUUCGAGUCCCGUUCGGAACG, the yeast fitness was at most 0.5.
For GAUCCGUUGGGGUAAUGGUAACGCGUCUCCCUCCUAAGGAGUAGACUGCGGGUUCGAGUCCCGUACGGAACG, the yeast fitness was at most 0.5.
For GAUCCGUUGGGGUAAUGGUAACGCGUCUCCCUCCUAAGGAGAAGACUGCGGGUUCGUGUCCCGUAUGGAACG, the yeast fitness was 0.588.
With GAUCCGUUGGGGUAAUGGUAACGCGUGUCCCUCCUAAGGAGAAGACUGCGGGUACGAGUCCCGUACGGAACG the yeast fitness was at most 0.5.
In the case of GAUCCGUUGGGGUAAUGGUAACGCGUCUCACUCCUAAGGAGAAUACUGCGGGUUCGGGUCCCGUACGGAACG, the yeast fitness is reported as at most 0.5.
In the case of GAUCCGUUGGGGUAAUGGUAACGCGUCUCCGUCCUAAGGAGAAGACUGCGGGUUCGAGUCCCGUACGGAACG, the yeast fitness is reported as 0.6.
GAUCCGUUGGGGUAAUGGUAACGCGUCUCCUUCCUGAGGAGAAGACUGCGGGUUCGAGUCCCGUACGGAACG showed a yeast fitness of 0.646.
Work on GAUCCGUUGGGGUAAUGGUAACGCGUCUCCCUCGUAAGGAGAAGACUGCGGGUUCGAGUCCCGGACGGAACG yielded a yeast fitness of at most 0.5.
Variant GAUCCGUUGGGGUAAUGGUAACGCGUCUCCCUCUUAAGGAGUAGACUGGGGGUUCGAGUCCCGUACGGAACG has a yeast fitness of 0.788.
GAUCCGUUGGGGUAAUGGCAACGCGUCUCCCUCCUAAGGAGAAGACUGCGGGUUCGAGUCCCGUACGGAACG gave a yeast fitness of at most 0.5.
For GAUCCGUUGGGGUAAUGGUAACGCGUCUCCCUCCGAAGGAGAAGACAACGGGUUCGAGUCCCGUUCGGAACG, the yeast fitness was at most 0.5.
